Results as given in ChEMBL document CHEMBL3872287, “Novel 2-Substituted 7-Azaindole and 7-Azaindazole Analogues as Potential Antiviral Agents for the Treatment of Influenza” (ACS Med Chem Lett, 2017).

Tests used:
aldehyde oxidase [1] = molecular target: T1, aldehyde oxidase (Homo sapiens, UniProt Q06278); test: Drug metabolism in human liver cytosol assessed as aldehyde oxidase-mediated metabolism by measuring amount of parent compound remaining measured over 4 hrs in presence of aldehyde oxidase inhibitor raloxifene by MS/MS analysis; assay type: ADME; conditions: read-out: Stability
T1 sequence (Q06278 whole entry): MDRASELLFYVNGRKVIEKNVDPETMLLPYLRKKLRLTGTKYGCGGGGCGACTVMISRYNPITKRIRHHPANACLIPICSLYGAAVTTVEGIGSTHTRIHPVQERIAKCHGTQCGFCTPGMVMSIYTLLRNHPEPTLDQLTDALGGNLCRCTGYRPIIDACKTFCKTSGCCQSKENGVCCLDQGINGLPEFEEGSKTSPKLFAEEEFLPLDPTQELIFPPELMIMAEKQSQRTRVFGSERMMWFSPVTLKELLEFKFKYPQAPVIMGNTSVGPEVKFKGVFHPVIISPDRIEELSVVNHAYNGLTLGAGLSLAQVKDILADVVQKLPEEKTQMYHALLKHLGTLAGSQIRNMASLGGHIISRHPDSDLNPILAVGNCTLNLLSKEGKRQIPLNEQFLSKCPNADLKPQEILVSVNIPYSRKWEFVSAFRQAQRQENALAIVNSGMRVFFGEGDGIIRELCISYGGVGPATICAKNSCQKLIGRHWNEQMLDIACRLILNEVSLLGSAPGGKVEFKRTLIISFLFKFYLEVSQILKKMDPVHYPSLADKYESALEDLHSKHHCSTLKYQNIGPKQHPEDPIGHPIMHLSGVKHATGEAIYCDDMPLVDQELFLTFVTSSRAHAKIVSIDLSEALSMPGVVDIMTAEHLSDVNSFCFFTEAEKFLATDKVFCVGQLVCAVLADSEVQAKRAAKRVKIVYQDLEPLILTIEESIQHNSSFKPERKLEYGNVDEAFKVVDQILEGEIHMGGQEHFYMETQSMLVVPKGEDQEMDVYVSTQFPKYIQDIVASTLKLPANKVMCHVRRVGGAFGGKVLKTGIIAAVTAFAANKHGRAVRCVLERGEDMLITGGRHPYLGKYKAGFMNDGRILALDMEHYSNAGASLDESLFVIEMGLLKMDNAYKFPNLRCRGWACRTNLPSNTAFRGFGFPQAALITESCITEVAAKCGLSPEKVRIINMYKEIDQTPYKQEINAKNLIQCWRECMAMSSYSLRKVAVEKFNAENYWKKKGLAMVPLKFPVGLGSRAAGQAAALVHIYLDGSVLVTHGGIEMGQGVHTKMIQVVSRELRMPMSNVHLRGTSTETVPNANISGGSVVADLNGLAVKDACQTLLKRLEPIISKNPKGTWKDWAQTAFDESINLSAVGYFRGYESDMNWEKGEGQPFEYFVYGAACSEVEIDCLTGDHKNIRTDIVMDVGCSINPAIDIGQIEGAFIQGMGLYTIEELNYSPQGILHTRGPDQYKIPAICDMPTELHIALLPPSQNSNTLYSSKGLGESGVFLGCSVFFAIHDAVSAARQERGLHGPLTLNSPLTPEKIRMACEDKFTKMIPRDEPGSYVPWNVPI
In short: (§1)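 Test compounds were incubated in triplicate at 1 µM in human liver cytosol (1 mg/mL protein) at 37 °C for 4 hours, with or without the aldehyde oxidase inhibitor raloxifene.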

aldehyde oxidase [2] = molecular target: T1, aldehyde oxidase; test: Drug metabolism in human liver cytosol assessed as aldehyde oxidase-mediated metabolism by measuring amount of parent compound remaining measured over 4 hrs in absence of aldehyde oxidase inhibitor raloxifene by MS/MS analysis; assay type: ADME; conditions: read-out: Stability; in short: as §1
[3] = Antiviral activity against Influenza A virus (A/Puerto Rico/8/34(H1N1)) infected in MDCK cells assessed as decrease in negative strand HA RNA levels after 20 hrs by bDNA hybridization method; assay type: functional, Influenza A virus (A/Puerto Rico/8/1934(H1N1))
In short: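 Viral RNA in infected cells quantified by branched DNA assay. EC90 is the test-compound concentration giving viral RNA levels equal to 10% of control wells.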

[4] = Cmax in mouse at 30 mg/kg, po; assay type: ADME, organism-based; set-up: dose 30 mg/kg, route oral; conditions: in vivo
[5] = AUC (0 to infinity) in rat at 3 mg/kg, po; assay type: ADME, organism-based; set-up: dose 3 mg/kg, time infinity, route oral; conditions: in vivo
[6] = Oral bioavailability in rat at 3 mg/kg; assay type: ADME, organism-based; conditions: in vivo
[7] = AUC in mouse at 30 mg/kg, po; assay type: ADME, organism-based; conditions: in vivo
[8] = Half life in rat at 1 mg/kg, iv; assay type: ADME, organism-based; conditions: in vivo
[9] = Clearance in rat at 1 mg/kg, iv; assay type: ADME, organism-based; conditions: in vivo
[10] = Volume of distribution in steady state in rat at 1 mg/kg, iv; assay type: ADME, organism-based; conditions: in vivo, read-out: Vdss
[11] = Cmax in rat at 3 mg/kg, po; assay type: ADME, organism-based; set-up: dose 3 mg/kg, route oral; conditions: in vivo

SMILES	remaining at 4 h (aldehyde oxidase [1]) [%]	remaining at 4 h (aldehyde oxidase [2]) [%]	EC90 ([3]; Influenza A virus, MDCK, 20 h) [nM]	other results
O=C(N[C@@H]1CCC[C@H](Nc2nc(-c3c[nH]c4ncc(F)cc34)ncc2F)C1)N1CCOCC1	103	7		
O=C(N[C@@H]1CCC[C@H](Nc2nc(-c3c(CO)[nH]c4ncc(F)cc34)ncc2F)C1)N1CC[C@@H](F)C1	114	105	10	
Cn1cnc(C(=O)N[C@@H]2CCC[C@H](Nc3nc(-c4n[nH]c5ncc(F)cc45)ncc3F)C2)c1	103	40	15	
O=C(N[C@@H]1CCC[C@H](Nc2nc(-c3c[nH]c4ncc(F)cc34)ncc2F)C1)N1CCCC1	99	4	1	Cmax [4]: 61100 ng/mL; AUC(0-inf) [5]: 30300 ng·h/mL; bioavailability [6]: 82%; AUC [7]: 336000 ng·h/mL; half-life [8]: 3.2 h; clearance [9]: 1.2 mL/min/kg; Vd [10]: 0.3 L/kg; Cmax [11]: 2600 ng/mL
O=C(O)[C@H]1C2CCC(CC2)[C@@H]1Nc1nc(-c2n[nH]c3ncc(F)cc23)ncc1F			3	
O=C(N[C@@H]1CCC[C@H](Nc2nc(-c3c(C4CC4)[nH]c4ncc(F)cc34)ncc2F)C1)N1CCCC1			> 3300	
O=C(N[C@@H]1CCC[C@H](Nc2nc(-c3n[nH]c4ncc(F)cc34)ncc2F)C1)N1CCCC1	101	1	2	Cmax [4]: 32100 ng/mL; AUC(0-inf) [5]: 1200 ng·h/mL; bioavailability [6]: 15.3%; AUC [7]: 44500 ng·h/mL; half-life [8]: 1.5 h; clearance [9]: 7.7 mL/min/kg; Vd [10]: 0.4 L/kg; Cmax [11]: 200 ng/mL
O=C(O)c1[nH]c2ncc(F)cc2c1-c1ncc(F)c(N[C@H]2CCC[C@@H](NC(=O)N3CCCC3)C2)n1			2200	
Cc1[nH]c2ncc(F)cc2c1-c1ncc(F)c(N[C@H]2CCC[C@@H](NC(=O)N3CCCC3)C2)n1	103	103	280	
O=C(N[C@@H]1CCC[C@H](Nc2nc(-c3c(/C=N/O)[nH]c4ncc(F)cc34)ncc2F)C1)N1CCCC1			91	
O=C(N[C@@H]1CCC[C@H](Nc2nc(-c3n[nH]c4ncc(F)cc34)ncc2F)C1)N1CCOCC1			14	
O=C(N[C@@H]1CCC[C@H](Nc2nc(-c3n[nH]c4ncc(F)cc34)ncc2F)C1)c1ccsc1	107	0	1	
O=C(N[C@@H]1CCC[C@H](Nc2nc(-c3n[nH]c4ncc(F)cc34)ncc2F)C1)N1CC[C@@H](F)C1	98	0.6	1	
O=C(N[C@@H]1CCC[C@H](Nc2nc(-c3c(CO)[nH]c4ncc(F)cc34)ncc2F)C1)N1CCCC1	96	100	28	Cmax [4]: 37700 ng/mL; AUC(0-inf) [5]: 9700 ng·h/mL; bioavailability [6]: 100%; AUC [7]: 101000 ng·h/mL; half-life [8]: 2.3 h; clearance [9]: 6.2 mL/min/kg; Vd [10]: 0.6 L/kg; Cmax [11]: 2800 ng/mL
CC(O)c1[nH]c2ncc(F)cc2c1-c1ncc(F)c(N[C@H]2CCC[C@@H](NC(=O)N3CCCC3)C2)n1 (stereo in doubt; 21a)				EC90 [3]: 27 nM
CC(O)c1[nH]c2ncc(F)cc2c1-c1ncc(F)c(N[C@H]2CCC[C@@H](NC(=O)N3CCCC3)C2)n1 (stereo in doubt; 21b)	99	99		EC90 [3]: 460 nM
